Source: PubChem BioAssay (several laboratories)
CHOP inh = inhibitors of CHOP promoter induction, primary screen, cell-based, unfolded protein response, luciferase reporter; CHO-K1 CHOP-promoter luciferase, tunicamycin-induced, 15-18 h; inhibition, % at 10 µM; 220,000 compounds, 3.8% hits; AID 2732, 2010;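 active = compounds that reduced the stress-induced luciferase reporter signal by more than about 70% of percent inhibition, limit read from the data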;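 note: 0% = tunicamycin plus vehicle and 100% = wells without tunicamycin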
MPTP block = mitochondrial permeability transition pore inhibitors, primary screen, biochemical, isolated mouse mitochondria, absorbance. AID 602449, 2012. inhibition, % at 10 µM. 360,000 compounds, 1.4% hits. Ca2+ swelling absorbance, 30 min;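 active = inhibition of 50% or more, scaled per plate between neutral and stimulator controls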;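 note: 0% = DMSO wells given calcium and 100% = 1 mM EGTA wells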
XBP1 UPR activ = activators of adaptive XBP1 UPR arm, primary screen, cell-based, CHO-XBP1 luciferase reporter, luminescence, uHTS. IRE1-XBP1 UPR activation; percent of tunicamycin response, DMSO as zero. activation, % at 20 µM. 330,000 compounds, 0.33% hits;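 active = versus positive control, 20 µM dose yields 30% or more activation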;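 note: 100% = tunicamycin at 10 µg/mL and 0% = DMSO only wells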
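Assay system: IRE1-XBP1 luciferase reporter CHO line. Input: 1000 cells/well. Buffer or medium: F12 with 10% serum. Doses: 20 µM, 1% DMSO. Times: overnight seeding at 37 °C, 6 h compound treatment at 37 °C. Technique: Steady-Glo luciferase glow luminescence, 10 min after reagent addition.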
aDG glyco up = activators of alpha-DG glycosylation, primary screen, uHTS, Pro5-aDG cells, AlphaScreen; alpha-DG glycosylation AlphaScreen (IIH6); 0% Pro5, 100% B10-LARGE cell signal; activation, % at 10 µM; 360,000 compounds, 0.22% hits; AID 624168, 2012;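 active = activation of at least 8% versus controls, or a plate z-score of at least 8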;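 note: Pro5 are CHO cells carrying HIG-tagged alpha-DG that lacks glycosylation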
CHOP UPR activ = activators of apoptotic CHOP UPR arm, primary screen, cell-based, CHO-CHOP luciferase reporter, luminescence, uHTS. AID 449763, 2010. 330,000 compounds, 0.34% hits. UPR activation; percent of tunicamycin response over DMSO baseline. activation, % at 10 µM;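 active = at 10 µM dose, activation of 40% or more, normalized to positive control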;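 note: 100% = tunicamycin at 10 µg/mL and 0% = DMSO alone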
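Evaluation: % reporter activation, DMSO baseline versus tunicamycin full activation; System: CHO-CHOP luciferase reporter cell line; Input: 500 cells/well; Incubation: 6 h compound treatment, 37 °C; Measured by: Steady-Glo luciferase luminescence; Dosing: one dose, 10 µM in 0.5% DMSO; Buffer or medium: F12 medium, 10% FBS; Benchmarks: positive tunicamycin 10 µg/mL, negative DMSO alone.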
GRIN3A LBD mod = binders of NR3A ligand-binding domain, primary screen, biophysical, differential scanning fluorimetry, uHTS; Glutamate receptor ionotropic, NMDA 3A (GRIN3A) ligand-binding domain; NR3A LBD differential scanning fluorimetry, Tm shift; 0% = protein alone, 100% = glycine-bound protein; Tm shift relative to glycine control, % at 25 µM; 340,000 compounds, 2.5% hits;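 active = melting temperature shift of at least 10% of the positive control shift, at one fixed dose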
Starred values were filed as active, the others as inactive; · = not tested or not shown. Hits are enriched below; roughly 5.6% of the tested compounds scored in any of these assays.

SMILES	CHOP inh	MPTP block	XBP1 UPR activ	aDG glyco up	CHOP UPR activ	GRIN3A LBD mod
Cc1ccccc1NC(=O)c1ccc2c(c1)C(=O)N(CCC(C)C)C2=O	79*	-1	-2	0	1	-4
Cc1nc(NC(=O)c2ccc(F)cc2)sc1C(=O)Nc1ccc2c(c1)CCC2	82*	0	-2	0	4	5
CCCc1[nH]n(-c2ccc([N+](=O)[O-])cc2)c(=O)c1C=NCCc1c[nH]c2ccccc12	-7	13	-4	0	2	22*
Fc1ccc(NC(=S)N/N=C/c2cccc(Br)c2)c(F)c1	95*	9	0	0	1	32*
c1ccc2sc(Nc3nc4cc5c(cc4s3)OCO5)nc2c1	-42	4	4	1	5	8
CN1CCN(C(=O)Nc2ccc([N+](=O)[O-])cc2)CC1	1	1	-5	0	0	0
CCOC(=O)c1cccc(NC(=O)Cn2cc3c(n2)CCC(C)C3)c1 (centres undefined)	83*	-2	1	1	-2	3
S=c1[nH]nc(-c2cccnc2)n1Cc1ccccc1	29	1	0	0	-2	0
CC1CCc2sc(C(=O)OC(C)C(=O)Nc3ncc(Cl)cc3Cl)cc2C1 (centres undefined)	90*	·	3	·	-1	·
CC(=O)NC1=C(N(C)C2CCS(=O)(=O)C2)C(=O)c2ccccc2C1=O (centres undefined)	75*	3	-1	4	17	-9
COc1ccc(CCNC(=O)CSc2ccc(-c3cccs3)nn2)cc1	4	6	0	0	-1	29*
COCCCn1c(=O)/c(=C/c2ccccc2OC(F)F)s/c1=C(\C#N)C(=O)NCCOC	·	0	·	0	·	1
CC(=O)Nn1c(COc2ccccc2C)nc2ccccc2c1=O	13	1	0	0	-1	2
CCCCC1=CC2=C(c3ccco3)C(=O)C(C)(OC(=O)c3ccc(OC)cc3)C(=O)C2=CN1CC1CC1 (centres undefined)	90*	0	23	1	33	0
COc1cc(Cl)cc(C(c2c(C(=O)O)[nH]c3ccccc23)c2c(C(=O)O)[nH]c3ccccc23)c1O	·	-3	·	0	·	22*
CCOC(=O)c1ccc(-c2c(-c3ccccc3OC)sc3ccc(OC)cc23)cc1F	·	2	0	0	0	2
COc1cc(/C=N/NC(=Nc2ccc(C)cc2)c2nc3ccccc3s2)ccc1O	74*	-2	-5	0	-6	-21
Oc1cc(O)cc(-c2cc3ccc(O)cc3o2)c1	·	0	0	0	5	16*
COc1ccc(Nc2nc(C)nc3c2nnn3Cc2ccccc2)cc1OC	31	-4	-4	1	0	0
O=C(CSc1nc(CCC2CCCC2)nc2ccccc12)NCc1ccc2c(c1)OCO2	95*	7	3	0	0	1
Cc1ccc(C2=NNC(=O)C(c3ccc(Cl)cc3)C2)cc1 (centres undefined)	96*	0	1	0	-2	-3
O=C(OCC(=O)N1CCCCC1)c1ccccc1SCC(=O)N1CCCCC1	-15	1	2	0	1	-2
c1ccc2c(c1)COc1c3ncccc3nn1-2	·	-1	·	0	·	·
NS(=O)(=O)c1ccc(CCNC(=O)c2cc(-c3ccc(Br)cc3)nc3ccccc23)cc1	54	4	-2	0	0	4
COc1cc2c(cc1NC(=O)c1cc(-c3cccnc3)nc3ccc(C)cc13)oc1ccccc12	86*	2	0	0	-1	-8
Cc1cccc2c(=O)cc(C)n(Cc3ccccc3)c12	31	2	-2	0	1	12*
COc1ccccc1C(=O)Nc1cccc(-c2cn3ccsc3n2)c1	-42	·	·	·	·	·
CCCSc1nc(N2CCOCC2)c2c(c1C#N)CCCC2	46	-3	-4	0	-1	19*
